Only some compounds are listed: those with a hit (about 1.7% of all), similar ones and a draw of the others.
PP5 primary – PP5 phosphatase inhibitors, primary screen, biochemical, fluorescence; inhibition, % at 6.7 µM; purified PP5c, OMFP substrate fluorescence; Serine/threonine-protein phosphatase 5 (Homo sapiens), P53041; AID 1987, 2009; hit rate 0.18% among 320,000;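 active = inhibition above the campaign's mean inhibition across all tested compounds plus 3 SD, cut at about 9.5% in these data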;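 note: 0% = DMSO only and 100% = 100 µM cantharidin control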
Target sequence (P53041 whole entry, looked up): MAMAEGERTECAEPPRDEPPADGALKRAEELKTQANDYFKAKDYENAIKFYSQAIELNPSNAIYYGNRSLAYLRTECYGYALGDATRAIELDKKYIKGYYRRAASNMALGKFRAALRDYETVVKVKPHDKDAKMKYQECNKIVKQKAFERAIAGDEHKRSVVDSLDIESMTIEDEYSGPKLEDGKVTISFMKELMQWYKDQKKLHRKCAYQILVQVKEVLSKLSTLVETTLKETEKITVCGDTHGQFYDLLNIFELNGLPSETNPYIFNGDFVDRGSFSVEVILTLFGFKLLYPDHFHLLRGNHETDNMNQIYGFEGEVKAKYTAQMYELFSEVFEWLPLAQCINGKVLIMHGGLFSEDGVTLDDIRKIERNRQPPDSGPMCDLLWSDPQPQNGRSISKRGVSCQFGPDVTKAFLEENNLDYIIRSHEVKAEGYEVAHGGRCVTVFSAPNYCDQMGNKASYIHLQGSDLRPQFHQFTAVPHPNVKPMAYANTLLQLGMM
ZTA DNA inh – blocks Epstein-Barr virus ZTA, an EBNA-1 counter-screen | P03206 | ZTA-DNA binding, fluorescence polarization | inhibition, % at 11 µM | hit rate 0.15% among 320,000 | AID 2234; in the data active = inhibition above about 33%
EBNA-1 inh – EBNA-1 DNA-binding inhibitors, primary screen, biochemical, fluorescence polarization; hit rate 0.34% among 300,000; inhibition, % at 14.8 µM; in the data active = inhibition above about 28%
HCV core dimer – inhibitors of HCV core protein dimerization, primary screen, biochemical, TR-FRET, high-throughput; TR-FRET GST/Flag-core106 dimerization, 1536-well; inhibition, % at 5 µM; hit rate 0.33% among 300,000; AID 1899, 2009;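 active = inhibition above the mean of all tested compounds plus 3 SD, set per screening campaign, cut at about 45% in these data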
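Test system: GST/Flag-tagged HCV core106 proteins; Medium: KF-containing HEPES buffer, pH 7.45, DTT, CHAPS, BSA; Times: compound-protein-antibody incubation 4 h at 22.5 °C; Detection: TR-FRET 671 and 617 nm emission; Benchmarks: wells lacking GST-core106 and wells with excess unlabelled core106.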
PP1 counter – PP1-alpha phosphatase inhibitors, primary screen, counter-screen for PP5 inhibitor project, biochemical, fluorescence, OMFP substrate, single point; Serine/threonine-protein phosphatase PP1-alpha catalytic subunit (Homo sapiens), P62136; purified PP1alpha; inhibition, % at 6.7 µM; hit rate 0.9% among 320,000; AID 2235, 2010;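 active = inhibition above the mean inhibition of all tested compounds plus 3 SD, computed separately for each screening campaign, cut at about 15% in these data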
An asterisk follows results filed as active; nt = no result given; + = active, no number.

SMILES	PP5 primary	ZTA DNA inh	EBNA-1 inh	HCV core dimer	PP1 counter
CCCn1c(N)c(Sc2ccc(Cl)cc2)c(=O)n(CCC)c1=O	2	9	-2	-2	-2
O=C1NC(=Nc2cccc(O)c2)S/C1=C\c1cccc([N+](=O)[O-])c1	1	17	15	9	17*
O=C(O)c1ccc(Cl)c2c1C1C=CCC1C(c1ccccn1)N2 (stereo not given)	-2	31	13	11	5
Cc1ccc(C(=O)NN2CC(O)=C(c3nc(-c4cccc([N+](=O)[O-])c4)cs3)C2=N)cc1	3	14	11	54*	17*
C#CCOCCOCCOCCNc1nc(N2CCN(C(=O)[C@H](Cc3cc4ccccc4[nH]3)n3cc([C@@H](N)C(C)CC)nn3)CC2)nc(N2CCN(C(=O)[C@H](CCCCN)n3cc([C@@H](N)CC(C)C)nn3)CC2)n1 (stereo not given in full)	2	-15	-5	-35	16*
Cc1ccc(-c2nn(-c3ccccc3)cc2/C=N/NC(=O)c2ccc(Br)o2)cc1	3	5	2	49*	3
O=C(Nc1cccnc1)c1sc(Nc2ccccc2)nc1-c1ccccc1	4	3	89*	-32	5
CCn1c(O)c(/C=C2\C=Nc3ccccc32)sc1=Nc1ccc(C)cc1	0	8	9	0	-4
Cc1cc(-c2nnc3n2N=C(c2ccccc2)CS3)n[nH]1	-2	-2	-2	-6	-3
O=C(CCc1ccc(Oc2cc([N+](=O)[O-])cc([N+](=O)[O-])c2)cc1)N1CCCCCC1	1	-1	5	16	3
CCOC(=O)c1ccc(NC(=O)CSc2nc(C)cc(=O)[nH]2)cc1	-1	-19	1	63*	-1
O=C(Cc1cccc2ccccc12)Nc1c(F)cccc1F	2	1	-15	-1	-1
COc1cc(CCC(=O)OCC(=O)N2CCc3ccccc32)cc(OC)c1OC	3	7	-5	-3	17*
CC1CCCCN1C(=O)CN(C)S(=O)(=O)c1cccc2nsnc12 (stereo not given)	0	13	2	-6	-5
N#C/C(=C\c1ccc(-c2ccccc2[N+](=O)[O-])o1)C(=O)Nc1nc(-c2cccs2)cs1	2	5	1	40	16*
CCC(C)(C)c1ccc(OCCCC[n+]2ccccc2)c(C(C)(C)CC)c1	6	0	0	-23	15*
CCOCC(=O)Nc1ccccc1C(=O)O	2	6	5	-2	-2
CN(C)c1ccc(N=Cc2cccn2C)cc1	3	+	+	-63	6
CCN1CCN(C(=O)CCc2nnc3ccc(N4CCN(c5cccc(OC)c5)CC4)nn23)CC1	2	-6	-14	9	-3
Cc1cc(OCC(=O)OCC(=O)NCc2ccc3c(c2)OCO3)ccc1Cl	5	-3	nt	nt	1
Cc1ccc(C)n1Cc1ccc(C(=O)O)cc1	2	85*	29*	-47	18*
O=C(CSc1nnc(-c2ccc(F)cc2)c2ccccc12)Nc1cccc(Cl)c1	-2	10	6	11	16*
Cn1c(SCC(=O)Nc2sccc2C#N)nnc1-c1ccccc1	-2	-1	7	49*	4
COc1ccc(OC)c(NC(=O)CS(=O)(=O)c2ccccc2)c1	1	-18	2	-2	-2
CCn1c(SCC(=O)NC(=O)NCc2ccco2)nc2sc(C)c(C)c2c1=O	0	-11	28*	51*	6
O=C(NC1CCCc2ccccc21)c1cccc(S(=O)(=O)N2CCN(c3ccccc3)CC2)c1 (stereo not given)	5	-13	-10	35	15*
CCN(CC)C(=O)C(=O)N/N=C/c1ccc(C(=O)OC)cc1	-1	12	-8	0	-3
Cc1cccn2c(=O)c3cc(C#N)c(=NC(=O)c4ccccc4)n(Cc4ccco4)c3nc12	2	5	5	46*	12
Nc1ccc(O)c2c1C(=O)c1ccccc1C2=O	4	37*	13	3	2
